Results as given in the EternaBench riboswitch data.

Test system: MS2 coat protein
Experiment: apparent Kd, MS2 coat protein; higher = weaker binding; RNA-MaP array; FMN 200 µM where present
Outline: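 In 100 mM Tris-HCl pH 7.5, 80 mM KCl, 4 mM MgCl2, BSA, DTT, yeast tRNA and Tween-20, SNAP-549-labelled MS2 coat protein was titrated from 0.7 or 1.5 nM, doubling to 3 µM, over designs transcribed by stalled E. coli RNA polymerase on Illumina sequencing-chip clusters. This was done first without ligand, then with ligand held constant. After green signal was normalised to red-channel RNA signal and control-cluster median Fmax, the apparent Kd was taken as the median of filtered per-cluster binding-curve fits.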

[1] = designed as: OFF switch for flavin mononucleotide, no ligand
[2] = ligand present: flavin mononucleotide, designed as: OFF switch for flavin mononucleotide
[3] = designed as: ON switch for flavin mononucleotide, no ligand
[4] = ligand present: flavin mononucleotide, designed as: ON switch for flavin mononucleotide

Sequence	apparent Kd [1] [nM]	apparent Kd [2] [nM]	apparent Kd [3] [nM]	apparent Kd [4] [nM]
GUCAGCUCGUGAGGAUAUACAUGUGCUGGAGACAGCACUAUUAAAUUCACAUGAGGAUCACCCAUGUAGAAGGCACGAGCUGAU	15.2	18.6		
UGUCGGAGCAGAGGAUAUUACAUGAGGAUCACCCAUGUAUGAACCAAUAGCUGGAAACAGCAAUGGAAGAAGGCUGCUCCGACA	4.99	5.37		
CUAUUCCGAGGAUAUACAUGAGGAUCACCCAUGUCGGGCCUCCGCGUUUAGCGCCUCAGUAGAAGGCGGGUUUC	19.1	25.4		
CAUUUACAGGGAGGAUAUACAUGAGGAUCACCCAUGUCAUCAUACGAUCUUUCUUUUGUAUGAGUGUAGAAGGCCCAACUACCA	13.6	14.6		
CGGUGACAUGAGGAUCACCCAUGUUAGGAUAUACAAAAGCUCGCUCAAGGGCGGCGAAGUAGAAGGAGCGUGCC	21.7	29.7		
GGCUCAUUUACAUUAAUGUGCAGACAGGAUAUCCACGGCGGUUCCUACAUGAGGAUCACCCAUGUGGAGAAGGGUCGCUAAUGG	19.6	28		
ACGUUGUCAGGAUAUCGUUAAUUUAGUUGUUUGUAUUAGUUCGAGAAGGGACAUGAGGAUCACCCAUGUUUGCU	24.4	27.1		
CCGCCCUGAGGAUAUCCACCCUCAUACAUGAGGAUCACCCAUGUUCACCCUUGGGUUCCCGGAGAAGGCAGUUUUC	306	521		
ACAUGUCGUGAGAAGGACGGCGUGCAUAGCGCCGUAGGAUAUCAAGACAUGAGGAUCACCCAUGUACGCGUGUCCCGCCGUGCU	38.7	303		
UUUUAACAUGAGGAUCACCCAUGUGAGGAUAUCGUUAUUUUUAUUAAUAUUAAUAAAACGAGAAGGCACAUUUU	104	114		
CAAAUCUGAGGAUAUCGAUAUUUGUACAUGAGGAUCACCCAUGUCCUAUUUAUUAUAUUUCGAGAAGGCAGUGUAU	19.5	17.2		
GCUUUAUAGAUCCAUUUUAACAACAUGAGGAUCACCCAUGUGCAGGAUAUCGUUUGUUUUAUAUUCGAGAAGGGCAAAUUCAGC	32.5	77.6		
AGUUACAAACUCAACAUGAGGAUCACCCAUGUACUCUCUUGUAAGGAUAUACAUUCGUAUUGAAAGUAGAAGGUACUAAUUAUG			69.4	69.8
UUGGAGUUCGUAGGAUAUGUAGGAUAUUCCUACAUGAGGAUCACCCAUGUAUGCAUGGAAGAAGGACAGAAGGACGAGCUCCAU			184	13
AGAUUUGUACAUGAGGAUCACCCAUGUUAAUAGGUGUUUGUCAGAAGGCAUUAAUAGAGAUUUAAUGAGGAUAUGAAUUUACAA			58.2	28.9
CUUUUGUGAGGAUAUCAGUAGUAAUACAAUAGUAUUACUGCUGAGAAGGCACAUGAGGAUCACCCAUGUUCCUC	59.9	284		
GUAGCUAUCGGAGGAUAUUCAUACUGGAAACGGACAUGAGGAUCACCCAUGUGGCGAAAGCCUUGGGAGAAGGUCGAUAGCUAC			177	10.1
UUAAUUAACAAGAAGGCAUACAUGAGGAUCACCCAUGUUGUACAUGGAUAAUGAGGAUAUUGCUAAUACAUGAGGAUCACCCAU	36.5	34.3		
GACAUACAUGAGGAUCACCCAUGUACAGACGUACAAGGAUAUGUGUGGAAACCGUACUAUACAGAAGGUGUUUGUC			73.1	33.9
UCCCGGGUGCAGAAGGGAUAGGCCUAUUUUCGUGGUAUCCAAACCUAACAUGAGGAUCACCCAUGUCAGGAUAUGCCCACGGGA	4.87	5.29		
GCUGCAUAGUCAGGAUAUGCAACAUAAUAUACAAAAUAGUAUAUUAUGACAUGAGGAUCACCCAUGUAGAAGGGACUGUGCAGU	19.3	19.9		
UGGCGACAUGAGGAUCACCCAUGUAUUUCCAGUUAAGGAUAUAGGUGCUAGCAACGGCAGCUAGAAGGUGAGAUAA			42	58
AGAAACUACGAGAAGGACAUAUGACUAAGACUAAACAUGAGGAUCACCCAUGUAGGAUAUCGUAGUUUCAGGAUCGUGAGAUCA	5.75	7.87		
ACAAGAUCAGGAUAUACAUGAGGAUCACCCAUGUAUAUCCAAAAAGGGCUUUCUACAUGUAGAAGGGAUCUUGU	13.4	13.1		
UGUUGUAUUACAGGAUAUCUAGUAUUUUUAUUCAGAGAAGGGUAUUCACAUGAGGAUCACCCAUGUAUAUACGAGGAAGUUGUG			45.2	46.2
UUAGACGUCGUAGGAUAUGUAGGAUAUUCCUACAUGAGGAUCACCCAUGUUGACAUGGAAGAAGGACAGAAGGACGAUGUCCAU			307	4.91
UCACGGGACUAAGGAUAUACAUGAACCAUUUUUGUAGAAGGUAGAAUGUUUGAUCAUAAACUAAACAUGAGGAUCACCCAUGUU	23.4	21		
UAUGAACAUGAGGAUCACCCAUGUGGUAAGAUCACAGGAUAUCACCUCGGACGUGCGAUGUGAGAAGGGUGAUGGU			585	113

Sequence	apparent Kd [1] [nM]	apparent Kd [2] [nM]	apparent Kd [3] [nM]	apparent Kd [4] [nM]
AGGAAGCAAGGAUAUACGAGGAGAAGGUGGAGAGUUAAAGGACAUGAGGAUCACCCAUGUAGAAGGUGCGAGAA	59.7	76.8		
UGAAAUCAUGUAGGAUAUGCAUGGCGAAGCUACGCAGAAGGACAUGAGGAUCACCCAUGUUAUAGCUACCCAGUUCGGUGGCAA	141	118		
GUCAGCUCGUGAGGAUAUACAACACUGCUUCGGCAGUGUAUUAAGAUCACAUGAGGAUCACCCAUGUAGAAGGCACGAGCCGAU	14.3	271		
GCUGGUCGAGGAUAUACGUGACGUGCUUCGGCACGAGGUCUACAUGAGGAUCACCCAUGUAGAAGGCGACCAGC	14.5	52.7		
GGUUGUCAUAGUCAUCCUUAACGUACAUGAGGAUCACCCAUGUAGGAUAUGCUACUCAAAGAGUAGCAGAAGGGCGUGUGUCUU	31	35.5		
UGCUGGGAGUCAGGAUAUACGUGGUAUGCUGAGCACAUGAGGAUCACCCAUGUAGAAGGGAUUCCGCGGUGAGAUUCCGAAACA	6.03	6.62		
CUUUUGUGAGGAUAUCAGUAGUAUAAAAUAAAAUAUACUACUGAGAAGGCACAUGAGGAUCACCCAUGUUCCUC	38.3	263		
UGAAAUCAUGUAGGAUAUGCAUGGCGAAGCUACGCAGAAGGACAUGAGGAUCACCCAUGUUAAAGCUACCGGAUACGGUGGCAA	192	156		
UUUCUCUGGGCGUCUUCUUACAUGAGGAUCACCCAUGUUUCAUAGGAUAUGCUAUAGUGUUACAUGCAGAAGGAUGUUUGUUUU	234	474		
GUCAGCUCGUGAGGAUAUACAUGAUAGAUCGAUUAAUUAAUUAAUUUAACAUGAGGAUCACCCAUGUAGAAGGCACGAGCUGAC	51.7	46.7		
GGACUUCCUGAGGAUAUUGUAUCACCUGAUUGAUAAGAAGGCAGAACAUGAGGAUCACCCAUGUGGGUACUCGG	136	125		
GUAUAUCACUCAGGAUAUCUGUAAUUUAUUGAAACAUGAGGAUCACCCAUGUUCAUAAAUUUAUAGGAGAAGGGAGAGAUAUAC			4.39	4.58
AAAAAAAAAACUCAGGAUAUAGAUUGUAGAACAUGAGGAUCACCCAUGUAGUGAAAGAAGAGAGACUAGAAGGGAGUAAAAAAAAA			85.7	74.7
GUGGCAUGAGGAUAUCGAGGUUAGUACAUGAGGAUCACCCAUGUUAUCCAGGUGUCGGUUCGAGAAGGCAUGGCAC	326	302		
GAGAGACAUGAGGAUCACCCAUGUAGAAUAGAACAAGGAUAUGUGGAAGGCGGAGGAGAGACAGAAGGUGUAGGAG			108	52.9
AACAAUCUAUCUGAGGAUAUCAUGUCAAAGACAUGAGGAUCACCCAUGUUGCAGGAAACUGCUCAUGAGAAGGCAGAUAGAUUGA			614	43.7
AACAGUACAGGAUAUACAUGAGGAUCACCCAUGUGAGAAUUAAGUGGCGUACCACUAAGUAGAAGGGUACUGGA	51.6	151		
AACCAUGUCCGAGGAUAUCUGGAAACAUUUCCAAGAGAAGGCGGACAUGAGGAUCACCCAUGUCUCUCCUCAUCAAAUCCAAGU	12.4	94.6		
GUACUAAAGCUUUGCUUUAGUCGUACAUGAGGAUCACCCAUGUAGGAUAUGGUAGGCUUUGCUUACUAGAAGGAUAGAGUGAUC	110	36.1		
GCGCUUAUACAGAAGGCCAUAUACAUGAGGAUCACCCAUGUUACAUGGUGGAGGAUAUGUUAUUAAUUACAGGUAGAUGAGCGC			4.61	4.42
AUGGUGGUAGGAUAUACAACUACUUGAUCGCGUUUCAUGGAACAUGAGGAUCACCCAUGUAGAAGGGCCCGAGG	794	552		
UCGUACAUUCGAGGAUAUCGGUGAUAAAUAAUACGAGAAGGCGAUUUUAGGCAUAACGCCUUAGACAUGAGGAUCACCCAUGUA			68.1	55.1
GACAUACAUGAGGAUCACCCAUGUUCAAACGGGCAAGGAUAUGUGUGGAAACCAUACUAUACAGAAGGUGUCUGUC			28.4	18.7
GUGGCACAUGAGGAUCACCCAUGUCAGGAUAUCGCGUGGUUUUUUUCGGCCGCGCGCGCGAGAAGGGACGUCUU	31.1	29.1		
AUCGGUCCGUAGAAGGGUGACAUGAGGAUCACCCAUGUGCCGUGUGCAUUUAUGCAUCCACGGCCACAGGAUAUACGGAGUUGA			34.9	25.4
AAGAUGUCUUGAGGAUAUCCAAAGGAAACCGCAGGAGAAGGCAGGACAUGAGGAUCACCCAUGUUGGGUUUAAUGCGAACAUAA	102	342		
UAUCGAGUAGCAGGAUAUUAUGUGGCUAAUUCCGAGUCUGAUGCUUCACAUGAGGAUCACCCAUGUAAGAAGGGCUAACUCGGG	26.2	63.7		
